Results as given in the RNAGym collection of RNA variant scans (doi:10.1126/science.aae0568).
Fewer inactive variants are shown than the library holds.

B1: tRNA (parent)
chain: GUUCCGUUGGCGUAAUGGUAACGCGUCUCCCUCCUAAGGAGAAGACUGCGGGUUCGAGUCCCGUACGGAACG

Variants of: B1
Experiment: yeast fitness relative to wild type (ratio to wild type); higher = fitter; tRNA-Arg(CCU), competitive growth, 37 C, YPD
How it was run: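 Changes in genotype frequencies gave Darwinian fitness relative to wild type. Frequencies were read by 100-nucleotide paired-end sequencing of gene amplicons before and after pooled Saccharomyces cerevisiae strains, carrying tRNA-Arg(CCU) gene variants at the native locus, were competed in YPD at 37°C for 24 hours in six replicates. A genotype was kept only with ≥ 100 starting reads, and estimates < 0.5 were set to 0.5.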

Row | Variant | yeast fitness
1 | GUUCAGUUCGCGUAAUGGUAACGCGUAUCUCUCCUAAGGAGAAGACUGCGGGUUCGAGUCCCGUGCGGAACG | ≤ 0.5
2 | GUUCAGUUGGCGUAAUGGUAACGCGUCUCCUUCUUAAGGAGAAGACUGCGGGUUCGAGUGCCAUACGGAACG | ≤ 0.5
3 | GUUCAGUUGGCGUAAUGGUAACGCGUCUCCCUCGUAAGGAGACGACUGCGGGUUCGAGUCCCGUACGGAACG | ≤ 0.5
4 | GUUCAGUUGGCGUAAUGGUAACGCGUCUCCCUCGUAGGGAGAAGACUGCGGGUUCGAGUCCCGUACGGAACG | ≤ 0.5
5 | GUUCAGUUGCCGUAAUAGUAACGCGUCUCCCUCCUAAGGUGAAGACUGCGGGUACGAGUCCCGUACGGAACG | ≤ 0.5
6 | GUUCAGUUGGCGUAAUGGUAACGCGUCUCCCUCCUAAGGAGAAGACUGCGGGUUCGAGUCCUGUACGGCACG | 0.738
7 | GUUCAGUUGGCGUAAUGGUAACGCGUCUCCUUCCUAAGGAGAAGACUGCGGGUUUGAGUCCCGUACGGAACG | 0.6
8 | GUUCAGUUGCCGUAAUGGCAACGGGUCUCCCUCCUAAGGAGAAGACUGCGGGUUCGAGUCCCGUACGGAACG | ≤ 0.5
9 | GUUCAGUUGGCGUAAUGGUAACGCGUCUCCCUCCUAAGGAGAAGACUGCGGGUUCGAGUUCCGUAUGGAACG | ≤ 0.5
10 | GUUCACUUGGCGUAAUGGUAACGCGUCUCCCUCCUAGGGAGAAGACUGCGGAUUGGAGUCCCGUACGGAACG | ≤ 0.5
11 | GUUCAGUUGGCGUAAUGGUAACGCGUCUCCCUCGUAAGGAGAAGACUGCGGGUUCGAGUCCCGUACGGAACG | 0.589
12 | GUUCAGUUGGCGUAAUGGUAACGCGUCUCCCUCAUAAGGAGAAGACUGCGGGUUCGAGUCCCGUACGGAACG | 0.606
13 | GUUCAGUUGGCGUAAUGGUAACGCGUCUCCCUUCUAAGGAGAAGACUGCGGGCUCGAGUCCCGUACGGAACG | ≤ 0.5
14 | GUUCAGUUGCCAUAAUGGUAACACGUCUCCCUCCUAAGGAGAAGACUGCGGGUUCGAGUCCCGAACGGAACG | ≤ 0.5
15 | GUUCAGUUGGCGUAAUGGUAACGCGUCUCCCUUCUAAGGAGAAGACUGCAGCUUCGAGUCCCGUCCGGAACG | ≤ 0.5
16 | GUUCAGUUGGCGUAAUGGUAACGCGUCUCCCUCCUAAGGAGAAGACUGUGGGUUCGAGUCCCGUCCGGAACG | 0.614
17 | GUUCAGUUAGCGUAAUGGUAACGCGUCUUCCUCCUAAGGAGAAGACUGCGGGUUCGAGUCCCGUACGGAACG | 0.547
18 | GUUCAGUUGGCGUAAUGGUAACGCGUCUCCUUCCUAAGGAGAAGACUGCGCGUUCGAGUCCCGUACGGAACG | 0.807
19 | GUUCAGUUGGCGUAAUGGUAACGCGUCUCCCUCCUAAGGAGAAGACUGCGGGUUCGAGUCCCGUAAGGAACG | 0.679
20 | GUUCAGUUGGCGUAAUGGUAACGCGUCUCCCUCCUAAGGAGAAGACUGCGGGUUCGAGUCCCGUAUGGAACG | 0.857
21 | GUUCAGUUGGCGUAAUGGUAACGCGUCUCCCUGAUAAGGCGAAGACUGCGGGUUCGAGUCCCGUACGGAACG | 0.567
22 | GUUCAGUUCGCGUAAUGGUAUCGCGUCUCCCUCCUAAGGAGAAGACUGCGGGUUCGAGUCCCGUACGGCACG | ≤ 0.5
23 | GUUCAGUUGCCGUAAUGGUAACGCGUCUCCCUCCUAAGGAGAGGACUGCGGGUUCGACUCCCGUAGGGAACG | ≤ 0.5
24 | GUUCAGUUCGCGUAAUGGUAACGCGUCUCCCUCCUAAGGAGAAGACUGCGGGUUCGAGUCCCGUACGGAACG | 0.627
25 | GUUCAGUUAGCGUAAUGGUAACGCGUCUCCCUCCUAAGGAGAAGACUGCGGGUUCGAGUCCCGUACGGAACG | 0.975

Row | Variant | yeast fitness
26 | GUUCAGUUGGCGUAAUGGUAACGCGUCUCCCUCCUAAGGAGAAGAAUGCGGGUUCGAGUCCCGUACGGUACG | 0.738
27 | GUUCAGUUGGCGUAAUGGUAACGCGUCUCCCUCCUAAGGAGAAGACUGAGGGGUCGAGUCCCGUACGGAACG | ≤ 0.5
28 | GUUCAAAUGGCGUAAUGGUAACGCGUCUCCCUCCUAAGGAGAUAAAUGCGGGUUCGAGUCCCAUACGCGACG | 0.532
29 | GUUCAGUUGGCGUAAUGGUAACGCGUCUCCCUCGUAAGGAGAAGACUGCGGGAUCGAGUCCCGUACGGAACG | ≤ 0.5
30 | GUUCACUUGGCGUAAUGGUAACGCGUCUCCCUCCUAAGGAGAAGACUGCGGGUUCGAGUCCCGUACGUAACG | ≤ 0.5
31 | GUUCAGUUGACGUAAUGGUAACGCGUCUCCCUCCUAAGAAGAAGACUGCGGGGUCGAGUCCCGUACGGAACG | ≤ 0.5
32 | GUUCAGUUGGCGUAAUGGUAACGCGUCUCCUUCCCAAGGAGAAGACUGCAGGUUCGAGUCCCGUACGGAACG | 0.565
33 | GUUCAGUUGGCGUAAUGGUAACGCGUCUCCCUCCUAAGGAGAAGACUGUGGGUUCGAGUCCCGUUCCGAACG | ≤ 0.5
34 | GUUCAGUUGGCGUAAUGGUAACGCGUCUCCCUUCUAAGGAGAAGACUGCGGGUUCGAGUCUCGUACGGAACG | ≤ 0.5
35 | GUUCAGUUGGCGUAAUGGUAACGCGUCUCCCUCCUAAGGAGAAGACUGCGGGUUCGAGUGCCGUACAGAACG | ≤ 0.5
36 | GUUCAGUUGGCGUAAUGGUAACGCGUCUCCCUGCUAAGGGGAAGACUGCGGGUUCGAGUCCCGUACGGAACG | 0.521
37 | GUUCAGUUGGCGUAAUGGUAACGCGUCUCCCUUCUAAGGAGAAGACUGCGGGUUCGAGUCCAGUACGGAACG | 0.542
38 | GUUCAGUUGGCGUAAUGGUAACGCGUCUCCUUCCUAAGGAGAAGACUGCGGGUUCGAGUCCCGUACGAAACG | 0.639
39 | GUUCAGUUGGCGUAAUGGUAACGCGUCUCCCUCGUAAGGAGAAGACUGCGGGUUCGAAUCCCGUACAGAACG | ≤ 0.5
40 | GUUCAGUUGGCGUAAUGGUAACGCGUCUCCCUCAUAAGGAGAAGAUUGCGGGUUCGAGUCCCGUACGGAACG | 0.553
41 | GUUCAGUUGGCGUAAUGGUAACGCGUCUCCUUCCCAAGGAGAAGACUGCGGGUUCGAGUCCCGUACGGUACG | 0.539
42 | GUUCAGUUGACGUAAUGGUAACGCGUCUCCCUCCUAAGGAGAAGACUGAGGGUUCGAGUCCCGUACGGAACG | ≤ 0.5
43 | GUUCAGUUGGCGUAAUGGUAACGCGUCUCCCUCAUAAGGAGAAGACUGCGGGUUCGAGUCCCGUACGCAACG | ≤ 0.5
44 | GUUCAGUUGGCGUAAUGGUAACGCGUCUCCCUCCUAAGGAGAAGAAUGCGGGUUCCAGUCCCGUACGGAGCG | ≤ 0.5
45 | GUUCAGUUGGCGUAAUGGUAACGCGUCUCCCUCCUAAGGAGAAGAUUGCGGGUUUGAGUCCCGUACGGAACG | 0.763
46 | GUUCAGUUGGCGUAAUGGUAACGCGUCUCCCUACUAAGGAGAAGACUGCGGGUUCGAGUCCCGUUCGGAACG | ≤ 0.5
47 | GUUCAGUUGCCGUAAUGGUAACGCGCCUCCCUCCUAAGGAGAAGACUGCGGGUUCGAGUCCCGUACGGAACG | 0.518
48 | GUUCAGUUGGCGUAAUGGUAACGCGUCUCCCUCCUAAGGAGAAGACUGCGGGUUCGAGUCCUGUAGGGAACG | ≤ 0.5
49 | GUUCAGUUGGCGUAAUGGUAACGCGUCUCCCUCCUAAGGAGAAGACUGCGGGUUCGAGUCCGGUACGGAACG | 0.778
50 | GUUCAGUUGGCGUAAUGGUAACGCGUCUCCCUCCUAAGGAGAAGACUGCGGGUUCGAGUCCAGUACGGAACG | 0.743

Row | Variant | yeast fitness
51 | GUUCAGUUGGCGUAAUGGUAACGCGUCUCCCUCUUAAGGAGAAGACUGCGGGUUCGAGUCGCGUACGGAACG | ≤ 0.5
52 | GUUCAGUUGGCGUAAUGGUAACGCGUCUCCCUCUUAAGGGGAAGACUGCGGGUUCGAGUCCCGUACGGAACG | 0.727
53 | GUUCAGUUCGCGUAAUGGUAUCGCGUCUCCCUCCUAAGGAGAAGACUGCGGGUUCGAGUCCCGUACGGAACG | ≤ 0.5
54 | GUUCAGUUGCCGUAAUAGUAACGCGUCUCCCUCCUAAGGUGAAGACUGCGGGUUCGAGUCCCGCACGGAACG | 0.582
55 | GUUCAAUUGGCGUAAUGGUAACGCGUCUCCCUCCUAAGGAGAAGACUGCGGGUUCGAGUCCCGUACGGAACG | 0.808
56 | GUUCAGUUGGCGUAAUGGUAACGCGUCUCCCUCUUCAGGCGAAGACUGCGGGUUCGAGUCCCGUACGGAACG | ≤ 0.5
57 | GUUCAGUUGGCGUAAUGGUAACGCGUCUCCUUCCUAAGGAGAAGACUGCGGGUUCGACUCCCGCACGGAGCG | 0.576
58 | GUUCAGUUGGCGUAAUGGUAACGCGUCUCCCUCAUAAGGAGACGCUUGCGGGUUCGAGUCCCGUACGGAACG | 0.593
59 | GUUCAGUUCGCGUAAUGGUAACGCGUCUCCCUCCUAAGGAGCAGACUGGGGGUUCGAGUCCCGUACGAAACG | ≤ 0.5
60 | GUUCAGUUCGCGUAAUGGUAACGCGUCUCCCUCCUUAGGAGAAGACUGCAGGUUCGAGUCCCGUACGGAACG | 0.536
61 | GUUCAGUUGGCGUAAUGGUAACGCGUCUCCCUCUUCAGGCGAAGACUGCGGGUUAGAGUCCCGUAUGGAACG | ≤ 0.5
62 | GUUCAGUUAGCGUAAUGGUAACGCGUCUCCCCCCUAAGGAGAAGACUGCGGGUUCGAGUCCCGUACGGAACG | 0.602
63 | GUUCAGUUGGCGUAAUGGUAACGCGUCUCCCUCCUAAGGAGAAGACUGCGGGUUACAGUCCCGUACGGAACG | ≤ 0.5
64 | GUUCAGUUGGCGUAAUGGUAACGCGUCUCCCUCAUAAGGUGAGGACUGCGGGUUCGAGUCCUGUACGGAACG | ≤ 0.5
65 | GUUCAGUUGGCGUAAUGGUAACGCGUCUCCCUCCUAAGGAGAAGACUGCGGGUUCGAGUCUCGUACGGAACG | 0.966
66 | GUUCAGUUGGCGUAAUGGUAACGCGUCUCCCUGCUAAGGAGAAGACUGCGGGUUCGAGUCCCGUUCGGAACG | ≤ 0.5
67 | GUUCAGUUGGCGUAAUGGUAACGCGUCUCCCUCCUAAGGAGAAGACUGCGGGUUAGAGUCCCGUACGGAACG | 0.655
68 | GUUCAGUUGGCGUAAUGGUAACGCGUCUCCCUCCUAAGGAGAAGACUGCGGGUUUGAGUCCCGUACGGAACG | 0.707
69 | GUUCAGUUGGCGUAAUGGUAACGCGUCUCCCUGCUAAGGAGCAGACUGCGGGUUCGAGUCCCGUACGGAACG | ≤ 0.5
70 | GUUCAGUUGGCGUAAUGGUAACGCGUCUCCCUCCUAAGGAGAAGACUGCGGGUUCGAGUCCUGUACGGACCG | 0.616
71 | GUUCAGUUGGCGUAAUGGUAACGCGUCUCCCUCCUAAGGAGAAGAAUGCGGGUUCCAGUCCCGUACGGAACG | ≤ 0.5
72 | GUUCAGUUGGCGUAAUGGUAACGCGUCUCCCUCCUAAGGAGAAGACUGCGGGUUUGAGUCCCAUACCGAACG | ≤ 0.5
73 | GUUCAGUUGGCGUAAUGGUAACGCGUCUCCCUUCUAAGGAGAAGACUGCGGGUUCAAGUCCCGUACGGAACG | ≤ 0.5
74 | GUUCACUUGGGGUAAUGGUAAUGCGUCUCCCUCCUAAGGAGAAGAUUGCGGGUUCAAGUCCCGUACGGAACG | ≤ 0.5
75 | GUUCAGUUCGCGUAAUGGUAACGCGUCUCCCUCCUAAGGAGAAGACGGCGGGUUCGAGUCCCGUACGUAACG | ≤ 0.5
